The source made the active and inactive calls. No cut-off for these calls is given here.
Key:
[1] = molecular target: Tyrosine-protein kinase ZAP-70 (Homo sapiens) (UniProt P43403); test: Inhibition of recombinant human N-terminal His6-tagged ZAP70 (1 to 619 residues) expressed in baculovirus infected Sf21 cells assessed as remaining activity at 1 uM using Poly(Glu,Tyr) as substrate incubated for 30 mins in presence of [gamma-33P]ATP by filter binding method relative to control
[2] = molecular target: Dual specificity tyrosine-phosphorylation-regulated kinase 2 (Homo sapiens) (UniProt Q92630); test: Inhibition of recombinant human N-terminal GST-tagged DYRK2 (3 to 528 residues) expressed in Escherichia coli assessed as remaining activity at 1 uM using KKISGRLSPIMTEQ as substrate incubated for 30 mins in presence of [gamma-33P]ATP by filter binding method relative to control
Chain of Dual specificity tyrosine-phosphorylation-regulated kinase 2 (Homo sapiens) (Q92630 whole entry, the tested form may be a part): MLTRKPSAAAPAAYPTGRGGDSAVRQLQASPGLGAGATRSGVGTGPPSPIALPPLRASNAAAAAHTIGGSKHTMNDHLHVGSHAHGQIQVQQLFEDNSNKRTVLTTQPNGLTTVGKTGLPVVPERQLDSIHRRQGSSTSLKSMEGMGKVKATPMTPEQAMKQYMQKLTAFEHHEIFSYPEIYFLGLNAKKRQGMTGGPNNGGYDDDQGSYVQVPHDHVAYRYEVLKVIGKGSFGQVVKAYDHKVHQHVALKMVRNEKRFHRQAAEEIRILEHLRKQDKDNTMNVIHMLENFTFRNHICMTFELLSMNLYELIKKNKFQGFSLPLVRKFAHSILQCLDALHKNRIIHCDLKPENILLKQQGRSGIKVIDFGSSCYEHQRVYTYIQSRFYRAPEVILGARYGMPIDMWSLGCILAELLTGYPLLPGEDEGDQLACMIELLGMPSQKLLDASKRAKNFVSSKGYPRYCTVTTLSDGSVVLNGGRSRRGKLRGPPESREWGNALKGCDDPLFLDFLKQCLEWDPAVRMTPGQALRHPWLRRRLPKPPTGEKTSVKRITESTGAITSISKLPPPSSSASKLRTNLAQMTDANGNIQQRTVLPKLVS

[3] = molecular target: Serine/threonine-protein kinase 26 (Homo sapiens) (UniProt Q9P289); test: Inhibition of recombinant human N-terminal His6-tagged MST4 (1 to 416 residues) expressed in baculovirus infected Sf21 cells assessed as remaining activity at 1 uM using MBP as substrate incubated for 30 mins in presence of [gamma-33P]ATP by filter binding method relative to control
Chain of Serine/threonine-protein kinase 26 (Homo sapiens) (Q9P289 2-416 limits assumed): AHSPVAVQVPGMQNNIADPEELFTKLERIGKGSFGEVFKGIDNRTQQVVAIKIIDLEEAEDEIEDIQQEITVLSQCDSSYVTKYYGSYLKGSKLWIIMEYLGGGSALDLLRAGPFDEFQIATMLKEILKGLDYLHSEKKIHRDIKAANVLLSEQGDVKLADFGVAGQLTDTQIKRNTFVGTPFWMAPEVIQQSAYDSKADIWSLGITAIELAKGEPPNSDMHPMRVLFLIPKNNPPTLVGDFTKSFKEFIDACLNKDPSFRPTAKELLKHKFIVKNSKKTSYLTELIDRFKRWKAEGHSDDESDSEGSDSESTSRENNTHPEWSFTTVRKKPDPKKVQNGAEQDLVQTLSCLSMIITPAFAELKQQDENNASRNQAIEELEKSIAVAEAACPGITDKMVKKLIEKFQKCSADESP

[4] = molecular target: Mitogen-activated protein kinase kinase kinase kinase 5 (Homo sapiens) (UniProt Q9Y4K4); test: Inhibition of MAP4K5 (unknown origin) assessed as remaining activity at 1 uM relative to control
Procedure, shortened: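 Dundee panel of 140 protein kinases, tested at a single 1 μM concentration. Each assay was run in triplicate. Remaining activity is expressed relative to a control reaction without inhibitor, as mean ± S.D. Conditions for each kinase were those of the screening centre.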

[5] = molecular target: Serine/threonine-protein kinase Nek2 (Homo sapiens) (UniProt P51955); test: Inhibition of recombinant human N-terminal His6-tagged NEK2A (1 to 445 residues) expressed in baculovirus infected Sf21 cells assessed as remaining activity at 1 uM using RFRRSRRMI as substrate incubated for 30 mins in presence of [gamma-33P]ATP by filter binding method relative to control
[6] = molecular target: Receptor tyrosine-protein kinase erbB-4 (Homo sapiens) (UniProt Q15303); test: Inhibition of recombinant human N-terminal His6-tagged HER4 (706 to 991 residues) expressed in baculovirus infected Sf21 cells assessed as remaining activity at 1 uM using Poly (Glu,Tyr) as substrate incubated for 30 mins in presence of [gamma-33P]ATP by filter binding method relative to control
[7] = molecular target: MAP kinase-interacting serine/threonine-protein kinase 2 (Homo sapiens) (UniProt Q9HBH9); test: Inhibition of recombinant human N-terminal GST/C-terminal His6-tagged MNK2alpha (2 to 465 residues) expressed in Escherichia coli assessed as remaining activity at 1 uM using eIF4E as substrate incubated for 30 mins in presence of [gamma-33P]ATP by filter binding method relative to control
[8] = molecular target: Serine/threonine-protein kinase PAK 6 (Homo sapiens) (UniProt Q9NQU5); test: Inhibition of recombinant human N-terminal GST-tagged PAK6 (2 to 681 residues) expressed in Escherichia coli assessed as remaining activity at 1 uM using RRRLSFAEPG as substrate incubated for 30 mins in presence of [gamma-33P]ATP by filter binding method relative to control
[9] = molecular target: Misshapen-like kinase 1 (Homo sapiens) (UniProt Q8N4C8); test: Inhibition of human MINK1 at 1 uM using RBER-CHKtide as substrate in presence of 33P-ATP by ProQinase assay
[10] = molecular target: Insulin-like growth factor 1 receptor (Homo sapiens) (UniProt P08069); test: Inhibition of human IGF1R at 1 uM using polyEY as substrate in presence of 33P-ATP by ProQinase assay
[11] = molecular target: Ephrin type-A receptor 7 (Homo sapiens) (UniProt Q15375); test: Inhibition of human EPHA7 at 1 uM using polyEy as substrate in presence of 33P-ATP by ProQinase assay
Chain of Ephrin type-A receptor 7 (Homo sapiens) (Q15375 28-998 limits assumed): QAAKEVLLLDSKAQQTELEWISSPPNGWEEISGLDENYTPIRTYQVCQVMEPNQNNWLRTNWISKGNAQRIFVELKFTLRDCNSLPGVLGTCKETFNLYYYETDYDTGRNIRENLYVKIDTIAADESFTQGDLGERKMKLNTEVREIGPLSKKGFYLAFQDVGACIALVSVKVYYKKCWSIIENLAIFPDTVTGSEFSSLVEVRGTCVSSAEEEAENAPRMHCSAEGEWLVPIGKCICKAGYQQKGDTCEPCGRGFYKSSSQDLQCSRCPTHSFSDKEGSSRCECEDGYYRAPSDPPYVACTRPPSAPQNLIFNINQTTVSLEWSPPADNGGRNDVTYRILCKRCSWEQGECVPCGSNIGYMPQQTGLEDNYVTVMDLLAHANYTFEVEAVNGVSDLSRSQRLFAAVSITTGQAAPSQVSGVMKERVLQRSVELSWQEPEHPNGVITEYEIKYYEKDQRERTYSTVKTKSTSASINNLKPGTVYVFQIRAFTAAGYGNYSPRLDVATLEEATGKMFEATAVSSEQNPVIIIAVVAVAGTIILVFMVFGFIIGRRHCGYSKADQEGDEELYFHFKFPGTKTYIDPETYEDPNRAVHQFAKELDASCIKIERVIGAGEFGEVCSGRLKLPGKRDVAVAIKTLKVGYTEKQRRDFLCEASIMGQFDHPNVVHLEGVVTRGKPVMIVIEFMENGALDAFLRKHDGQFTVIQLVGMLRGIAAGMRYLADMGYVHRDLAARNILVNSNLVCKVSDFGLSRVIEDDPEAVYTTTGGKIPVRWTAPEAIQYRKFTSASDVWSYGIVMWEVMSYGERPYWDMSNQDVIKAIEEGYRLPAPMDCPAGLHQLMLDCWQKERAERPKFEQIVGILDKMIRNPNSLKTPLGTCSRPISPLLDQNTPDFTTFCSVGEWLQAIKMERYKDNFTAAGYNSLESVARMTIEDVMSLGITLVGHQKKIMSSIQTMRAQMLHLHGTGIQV

[12] = molecular target: Ephrin type-A receptor 2 (Homo sapiens) (UniProt P29317); test: Inhibition of human EPHA2 at 1 uM using polyEy as substrate in presence of 33P-ATP by ProQinase assay
[13] = molecular target: Serine/threonine-protein kinase 3 (Homo sapiens) (UniProt Q13188); test: Inhibition of human MST2 at 1 uM using RB-CTF as substrate in presence of 33P-ATP by ProQinase assay
Chain of Serine/threonine-protein kinase 3 (Homo sapiens) (Q13188 whole entry): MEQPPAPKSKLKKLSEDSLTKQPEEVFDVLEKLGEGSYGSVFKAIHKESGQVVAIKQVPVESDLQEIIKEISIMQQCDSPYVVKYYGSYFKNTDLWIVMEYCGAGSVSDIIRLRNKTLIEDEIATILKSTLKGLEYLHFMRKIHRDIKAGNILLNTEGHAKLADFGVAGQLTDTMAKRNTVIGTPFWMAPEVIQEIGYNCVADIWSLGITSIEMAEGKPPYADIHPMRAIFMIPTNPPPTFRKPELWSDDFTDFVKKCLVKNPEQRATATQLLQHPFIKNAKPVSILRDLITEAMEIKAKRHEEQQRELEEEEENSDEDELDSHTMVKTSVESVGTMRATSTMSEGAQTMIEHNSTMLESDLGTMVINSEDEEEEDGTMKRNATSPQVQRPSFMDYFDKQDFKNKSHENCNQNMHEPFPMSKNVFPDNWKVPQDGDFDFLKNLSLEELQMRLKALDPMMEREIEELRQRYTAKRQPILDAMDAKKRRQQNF

[14] = molecular target: Mitogen-activated protein kinase 8 (Homo sapiens) (UniProt P45983); test: Inhibition of human JNK1 at 1 uM using ATF2 as substrate in presence of 33P-ATP by ProQinase assay
[15] = molecular target: Serine/threonine-protein kinase Nek9 (Homo sapiens) (UniProt Q8TD19); test: Inhibition of human NEK9 at 1 uM using RBER-GSK3 as substrate in presence of 33P-ATP by ProQinase assay
[16] = molecular target: Serine/threonine-protein kinase WNK2 (Homo sapiens) (UniProt Q9Y3S1); test: Inhibition of human WNK2 at 1 uM using RBER-CHKtide as substrate in presence of 33P-ATP by ProQinase assay
Chain of Serine/threonine-protein kinase WNK2 (Homo sapiens) (Q9Y3S1 whole entry): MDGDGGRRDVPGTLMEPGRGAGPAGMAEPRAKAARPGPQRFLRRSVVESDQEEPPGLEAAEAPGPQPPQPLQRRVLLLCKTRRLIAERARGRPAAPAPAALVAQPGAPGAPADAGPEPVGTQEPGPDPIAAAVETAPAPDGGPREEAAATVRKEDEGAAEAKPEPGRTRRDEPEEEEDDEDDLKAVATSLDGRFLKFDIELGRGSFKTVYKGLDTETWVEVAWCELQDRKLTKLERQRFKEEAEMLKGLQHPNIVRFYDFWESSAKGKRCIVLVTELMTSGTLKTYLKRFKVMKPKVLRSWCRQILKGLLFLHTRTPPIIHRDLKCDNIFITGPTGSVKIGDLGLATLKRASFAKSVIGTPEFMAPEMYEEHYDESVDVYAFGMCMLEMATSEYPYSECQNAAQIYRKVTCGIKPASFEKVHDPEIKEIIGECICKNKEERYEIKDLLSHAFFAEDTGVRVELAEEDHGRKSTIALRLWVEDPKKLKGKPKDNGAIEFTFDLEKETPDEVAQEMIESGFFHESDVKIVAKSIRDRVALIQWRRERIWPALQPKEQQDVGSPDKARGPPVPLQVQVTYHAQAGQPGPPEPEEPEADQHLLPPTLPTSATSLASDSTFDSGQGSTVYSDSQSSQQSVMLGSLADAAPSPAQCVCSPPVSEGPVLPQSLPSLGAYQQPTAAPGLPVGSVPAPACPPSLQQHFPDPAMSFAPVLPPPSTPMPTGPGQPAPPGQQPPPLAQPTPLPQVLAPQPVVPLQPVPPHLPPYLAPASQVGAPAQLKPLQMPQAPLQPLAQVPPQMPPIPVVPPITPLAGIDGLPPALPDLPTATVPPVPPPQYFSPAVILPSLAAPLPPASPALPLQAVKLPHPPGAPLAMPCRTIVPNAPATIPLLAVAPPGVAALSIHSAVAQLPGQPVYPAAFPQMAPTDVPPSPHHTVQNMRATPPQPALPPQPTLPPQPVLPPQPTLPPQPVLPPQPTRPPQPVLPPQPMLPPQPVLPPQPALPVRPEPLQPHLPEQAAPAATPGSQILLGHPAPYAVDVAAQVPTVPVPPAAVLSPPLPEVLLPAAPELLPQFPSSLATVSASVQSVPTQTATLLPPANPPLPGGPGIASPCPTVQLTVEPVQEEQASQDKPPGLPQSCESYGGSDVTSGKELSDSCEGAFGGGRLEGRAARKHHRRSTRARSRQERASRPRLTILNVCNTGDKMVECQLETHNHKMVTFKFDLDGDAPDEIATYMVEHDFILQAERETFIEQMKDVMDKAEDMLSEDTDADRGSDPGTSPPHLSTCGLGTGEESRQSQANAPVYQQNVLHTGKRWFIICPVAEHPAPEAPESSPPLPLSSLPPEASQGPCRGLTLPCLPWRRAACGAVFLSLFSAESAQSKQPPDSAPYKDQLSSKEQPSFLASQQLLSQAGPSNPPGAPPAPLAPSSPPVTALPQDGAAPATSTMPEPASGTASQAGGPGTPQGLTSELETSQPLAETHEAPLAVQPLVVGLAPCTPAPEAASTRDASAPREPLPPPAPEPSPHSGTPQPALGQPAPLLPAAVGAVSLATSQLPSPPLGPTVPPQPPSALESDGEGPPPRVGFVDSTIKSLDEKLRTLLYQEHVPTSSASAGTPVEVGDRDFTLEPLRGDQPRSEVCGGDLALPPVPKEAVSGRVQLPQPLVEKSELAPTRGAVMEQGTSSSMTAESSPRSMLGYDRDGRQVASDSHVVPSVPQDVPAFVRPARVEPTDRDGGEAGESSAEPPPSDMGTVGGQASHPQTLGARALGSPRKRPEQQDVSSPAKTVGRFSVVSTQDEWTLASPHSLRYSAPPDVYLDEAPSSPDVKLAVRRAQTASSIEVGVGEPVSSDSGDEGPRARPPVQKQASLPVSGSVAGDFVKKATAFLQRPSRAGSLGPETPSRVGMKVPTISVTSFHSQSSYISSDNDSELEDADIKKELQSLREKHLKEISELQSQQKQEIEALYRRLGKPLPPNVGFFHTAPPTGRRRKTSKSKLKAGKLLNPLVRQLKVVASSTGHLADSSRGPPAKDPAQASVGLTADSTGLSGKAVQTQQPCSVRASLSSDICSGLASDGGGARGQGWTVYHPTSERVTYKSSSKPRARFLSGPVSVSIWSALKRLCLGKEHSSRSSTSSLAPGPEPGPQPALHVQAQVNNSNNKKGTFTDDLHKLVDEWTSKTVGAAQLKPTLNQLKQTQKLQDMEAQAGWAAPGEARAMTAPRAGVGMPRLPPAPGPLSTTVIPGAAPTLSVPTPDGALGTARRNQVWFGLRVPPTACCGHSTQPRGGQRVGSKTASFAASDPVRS

[17] = molecular target: Mitogen-activated protein kinase 9 (Homo sapiens) (UniProt P45984); test: Inhibition of human JNK2 at 1 uM using ATF2 as substrate in presence of 33P-ATP by ProQinase assay
[18] = molecular target: Ephrin type-A receptor 3 (Homo sapiens) (UniProt P29320); test: Inhibition of human EPHA3 at 1 uM using polyEY as substrate in presence of 33P-ATP by ProQinase assay
[19] = molecular target: Mitogen-activated protein kinase kinase kinase 11 (Homo sapiens) (UniProt Q16584); test: Inhibition of human MAP3K11 at 1 uM using MBP as substrate in presence of 33P-ATP by ProQinase assay
[20] = molecular target: Cyclin-dependent kinase 5/CDK5 activator 1 (Homo sapiens) (UniProt Q00535+Q15078); test: Inhibition of human CDK5/p35NCK at 1 uM using RBER-CHKtide as substrate in presence of 33P-ATP by ProQinase assay; assay type: protein-complex assay
[21] = molecular target: Tyrosine-protein kinase TXK (Homo sapiens) (UniProt P42681); test: Inhibition of human TXK at 1 uM using RBER-CHKtide as substrate in presence of 33P-ATP by ProQinase assay
[22] = molecular target: Discoidin domain-containing receptor 2 (Homo sapiens) (UniProt Q16832); test: Inhibition of human DDR2 at 1 uM using poly(Ala,Glu,Lys,Tyr) as substrate in presence of 33P-ATP by ProQinase assay
[23] = molecular target: Serine/threonine-protein kinase PAK 3 (Homo sapiens) (UniProt O75914); test: Inhibition of human PAK3 at 1 uM using bio-4xCHKT as substrate in presence of 33P-ATP by ProQinase assay
[24] = molecular target: STE20-like serine/threonine-protein kinase (Homo sapiens) (UniProt Q9H2G2); test: Inhibition of human SLK at 1 uM using RB-S6P as substrate in presence of 33P-ATP by ProQinase assay

Question: With CC(C)(O)CNc1ncc(-c2ccnc(Nc3ccnc(Cl)c3)n2)c(CC2CC2)n1 as the compound, how does the Activity [1] read?
Answer: 110%

Question: What about the Activity [2] of the same compound?
Answer: 109%

Question: And the Activity [3]?
Answer: 108%

Question: And the Activity [4]?
Answer: 105%

Question: And the Activity [5]?
Answer: 103%

Question: And the Activity [6]?
Answer: 101%

Question: And the Activity [7]?
Answer: 100%

Question: What about the Activity [8] of the same compound?
Answer: 97%

Question: What about the inhibition [9] of the same compound?
Answer: inactive

Question: And the inhibition [10]?
Answer: inactive

Question: What about the inhibition [11] of the same compound?
Answer: inactive

Question: And the inhibition [12]?
Answer: inactive

Question: And the inhibition [13]?
Answer: inactive

Question: And the inhibition [14]?
Answer: inactive

Question: What about the inhibition [15] of the same compound?
Answer: inactive

Question: And the inhibition [16]?
Answer: inactive

Question: What about the inhibition [17] of the same compound?
Answer: inactive

Question: What about the inhibition [18] of the same compound?
Answer: inactive

Question: What about the inhibition [19] of the same compound?
Answer: inactive

Question: What about the inhibition [20] of the same compound?
Answer: inactive

Question: What about the inhibition [21] of the same compound?
Answer: inactive

Question: What about the inhibition [22] of the same compound?
Answer: inactive

Question: What about the inhibition [23] of the same compound?
Answer: inactive

Question: And the inhibition [24]?
Answer: inactive

Source: ChEMBL document CHEMBL5705899 (Biochem J, 2014)
